# Results taken from the RNAGym collection of RNA variant scans (doi:10.1126/science.aae0568).
# Variants at the floor of the assay were thinned out.
# B1: tRNA (parent)
# chain: GUUCCGUUGGCGUAAUGGUAACGCGUCUCCCUCCUAAGGAGAAGACUGCGGGUUCGAGUCCCGUACGGAACG
# Variants of: B1
# Test: yeast fitness relative to wild type (ratio to wild type); higher = fitter; tRNA-Arg(CCU), competitive growth, 37 C, YPD
# Summary of the method: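 A pool of Saccharomyces cerevisiae strains, each with a tRNA-Arg(CCU) gene variant at the native genomic locus, was competed in YPD at 37°C for 24 hours across six parallel replicates. The variants had been chemically synthesised at a 3% per-site mutation rate over 69 sites, and gene amplicons before and after competition were read by 100-nucleotide paired-end sequencing. Darwinian fitness relative to wild type rested on changes in genotype frequencies. Genotypes required ≥ 100 starting reads, and estimates < 0.5 were set to 0.5.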
row,Variant,yeast fitness
1,GUUCCGAUGGCGUAAUGGUAACGCGUCUCCGUCCUAAGGAGAAGACUGCGGGUUCGAGUCCCGUACGGAACG,0.78
2,GUUCCGUUGGCGUAAUGGUAACGCGUCUGCCUCCUAAGGAGGAGACUGCGGGUUCGAGUCCCGUACGGAACG,0.694
3,GUUCCGUUGUCGUAAAGGUAACGCAUCUCCCUCCUAAGGAGAAGACUGUCGGUUCGAGUCCCGUACGGAACG,≤ 0.5
4,GUUCCGUUGGCAUAAUGGUAACGCGUCUCCCGUCUAAGGAGAAGUCUGCGGGUUUGAGUCCCGUACGGAACG,≤ 0.5
5,GUUCCGUUGGCGUAAUGGUAACGCGUCUCCCUCCUAAGGGGAAAACUGCGGGUUCGAGUCCCGUACGGAACG,0.717
6,GCUCCGUUGGCGUAAUAGUAACGCGUCUCCCUCCUACGGAGAAGACUGCGGGUUCGAGUCCCGUGCGGAACG,0.539
7,GUUCAGUUGGCGUAAUGGUAAUGCGUGUCGCUCCUAAGGAGAAGUCUGCGGGUUCGAGUCCAGUACGGAACG,≤ 0.5
8,GUUCUGUUGGCGUAAUGGUAACGCGUCUCCCUCCUAAGGAGAAGACUGCGGGUUCGCGUCCCGUACGGAACG,0.659
9,GUUCGGUUGGCGUAAUGGUAACGCGUUUCCCUCCUAAGGAGAAGACUGCGGGUUCGAGUCCCGUAUGGAACG,0.654
10,GUUCCGUUGGCGUAAUGGUAACGCGUCUCCCUCCUAAGGAGAAGACUGCGGGUUCGAGUCCCGUCCGGAUCG,1.06
11,GUUGCGGUGGCGUAAUGGUAACGCGUCUCCCUCAUAAGGAGAAGACUGCGGGUUCGAGUCCCGUACGGAACG,≤ 0.5
12,GUUCCGAUGGAGUAAUGGUACCGCGUCUUCCUCCUAAGGAGAAGACUGUGGGUUCAAGUCCCGUACGGAACG,≤ 0.5
13,GUUCCGUUGGCCUCGUGGUAACGCGUCUCCCUCCUACGGAGAAGACUGCGGGUUCGUGUCCCGUACGGAACG,0.682
14,GUUCCGUUGGCGUAAUGGUAACGCGUCCCGCUCCUAAGGAGAAGCCUGUGGGUUCGAGUCCCGUACGGAACG,≤ 0.5
15,GUUCCGUUGGCGUAAUGGUAACGCGUCUCCCUCCUAAGGAGAAGACUGAGGGUUCGAGUCCCGUACGCAACG,0.578
16,GCUCCGUUGGCGUACUGGUAACCCGUCUCCAUCCUAAGGAGAAGACUGCGGGUUCGAGUCCCGUACGGAACG,≤ 0.5
17,GUUCCGUUGGCGUAAUGGUUACGCGUCUCCCUCCUAAGGAGAAGCCUGCGGGUUCGAGUCCCGUGCGGAACG,0.576
18,GUCCCGUUGGCGUAAUGGUAACGCGUCUCCCUGCUAAGGAGAAGACUGCGGGUUUGAGUCCCGUACGGAACG,≤ 0.5
19,GUUCCGUUGGCGUAAUCGUAACGCGUCUCCCUCCUAAGGAGUAGACUGCGGGUUCGAGUCCUGUACGGAACG,0.645
20,GUUCCGUUGGCGUAAUGGUAACGCGUCACCCUCCUGAGGAGAAGACUGCGGGUUCGAGUCCCGUACGGAACG,0.73
21,GUUCCGUGGGCGUAAUGCUAACGCGUCUCCCUCCUAGGGGGAAGACUGCGGGUUCGAGUCCCCUACGGAACG,0.506
22,GUUCCGUUGGCGUAAUGGUAACGCGUCUCCCACCUAAGGAGAAGACUGCGGGUUCAAGUCCCGUACGGUACG,0.554
23,GUUCUGUUGGCGUAAUGGUAACGCGUCUCCCUCCUAAGGAGAAGACUGCGGGUUCGAGUCCCGUACCGAACG,0.913
24,GUUACGUUGGCGUAAUGGUUACGCGUCUCCCUCCUAAGGAGAUGACUGCGGGCUCGAGACCCGUAUGGAACG,≤ 0.5
25,GUUCCGUUGGCGUAAUGGUAACGCGUCUCCCUCCUAAGAAGCAGACUGCGGGUUCGAGUCCCGUACGGAACG,0.646

row,Variant,yeast fitness
1,GUUCCGGUGGCGUAAUGGUACCGCGUCUCCCUCCUAAGCAGAAGACUGAGAGUUCGAGUCCCGUACGGAACG,≤ 0.5
2,GUUCCGUUGGCGUAAUGGUAACGCAUCUCCCUCCUAAGGAGAAGGCUGCGGGUUCGAGUCCCGUGCGGAACG,0.823
3,GUUCUGUUGGCGUAAUGGUAAUGCGUCUCCGUGUUAAGGAGAAGACUGCGGGUUCGAGUCCCGUACGAAACG,≤ 0.5
4,GUUCCGUUGGCGUAAUGGUAACGCGUCUCCCUCCUAAGGAGAAGACUGCGGGGUCGAGUCCCGUACGGAACG,0.629
5,GUUCCGUUGGCGUAAUGGUAAUGCGUCUCCCUCCUCAGGAGAAGCCUGCGGGUUCGAGUCCCGUACGGAACG,≤ 0.5
6,GUUCCGUUGGCGUUAUGGUAACGCGUCUCCCUCCUACGGAGAAAACUGCGGGUUCGAGUCCCGUACGGAACG,0.757
7,GUUCCGUUGGCGUAAUGGUAACGCGUCUCCCUCCUAAGGAGAAGACUGCGAGUUCGAGACUCGUACAGAACG,≤ 0.5
8,GUUCCGUUGACGUAAUGGUAACGCGUCUCCCUCCAAAGGAGAAGACUGCGGGUUCGAGUCCCGUACGGAACG,0.62
9,GUUCCGUUGGCGUAAUGGUAACGCGUCUGCCUCCUAAGGAGAAGACUGAGGGUUCGAGUACCGUACGGAACG,0.572
10,GUUCCGUUGGCGUAAUGGUAACGCCUCUCCCACCUAAGGCGAAGACUGCGGGUUCGAGUCCCGUACGGAACG,≤ 0.5
11,GUUCCGUUGGCGUAAUGGUAACGCGUCUGCCUCCUAAGGAGAAGACUGCGGGUUCGAGUCGCGUAGGGAACG,0.558
12,GUUACGUUGGCGUAUUGCUAACGCGUCUCCCUCCUAAGGAGAAGACUGCGGGUUCCAGUCCCGUACGGAACG,≤ 0.5
13,GUUCAGUUGGGGUAAUGGUAACGCGUCUUCCUCCUUAGGAGAAGACUGCCGGUGCGAGUCCCGUACGGAACG,≤ 0.5
14,GUUCCGUUGGCGUAAUGGUAACACGUAUCCCUCCUAAGGAGAAGACUGCGGGUACAAGUCCCGUAGGGAACG,≤ 0.5
15,GUUCCGUUGGCGUAAUGGUGACGGGUCUCCCUCCUAAGGAGAAGACUGCGGGUUCGAGUGCUGUACGGAACG,0.562
16,GUUCCGUUGGCGUAAUGGGAACGCGUCUCCCGCCUAAGGAGAAGACUGCGGGGUCGAGUCCCGUACGGAACG,≤ 0.5
17,GAUCCGUAGGCGUAAUGGUAACGCGUCUCCCUUCUAAGGAGAUGACUGCGGGUUCGGGUCCCGUACUGAACG,≤ 0.5
18,GUUCCGUUGGCGUAAUGGUAAGGCGUCUCCCUCCUAAGGAGAAGACAGCGGGUUCGAGUCCCGUACGGAACG,0.754
19,GUUCCGGUGGCGUAAUGGUAACGCGUUUCCCUUCUAAGGAGAAGACUGCCGGAUCGUGUCCCGUUCGGAACG,≤ 0.5
20,GUUCCGUUGGCGUAAUGGUAACGCGUCUCCCUCGUAAGGAGAAGACUGCCGGUUGGAGUACCGUACGGAACG,0.715
21,GUUCCGUUGGCGUAAUGGUAACGGGUCUCCCUCCUAAGGGGAAGACUGCGGGUUCGUGUCCCGUACGAAACG,≤ 0.5
22,GUUCCGUUGGCGAAAUGGUAAGGAGUCUCCCUCCUAAGCAGACCACCGCGGGUUCGAGUCUCGUACGGAACG,≤ 0.5
23,GUUCCGUUGGCGUAAUGGUAACGGGUCUCCCUCCCAAGGAGAAGACUGUGGGUUCGAGUCGCGUACGGAACG,0.54
24,GUUCCGUUGGCGUAAUGGUAACGCGUCUCCCUCCUAAGGAGCAGACUGCGGGUUCGAGUACCGUACGGAACG,0.672
25,GUUCCGUUGGCGUAAUGGUAACGCGUCCCCCUCCUAAGGAGAAGACUGCGAGUUCGAGUCCCGUACGGAACG,0.773

row,Variant,yeast fitness
1,GUUACGUUGGCGUAAUAGUAACGCGUCUCCCUCCUAAGGAGAAGACUGCGGGUUCGAGUCCUGUACGGAACG,0.556
2,GUUCCGUUGGCGUAAUGGUAACGCGUGUCCCUCCUAAGGAGAAGACUGCGGGUUCGAGUCGCGUACGGAACG,0.554
3,GUUCCGUUGGCGUAAUGGUAACGCGUCUCCCUCCUGAGGAAAGGACUGCGGGUUCGAGUUCCGUACGGACCG,≤ 0.5
4,GUUCUGUUGGCGUAAUGGUAACGCGUCUCCCUCCUUAGGAGAAGUCUGCGGGUUCGAGUCCCGUACGGAACG,≤ 0.5
5,GUUCCGUUGGUGUAAUGGUAUCGCGUCUCCCUCCUAAGGAGAAGAAUGCGGGUUCGAGUCCCGUACGGAACG,0.685
6,GUUCCCUUGGCGUAAUGGUAACGCGUAUCCCUCCUAAGGAGAAAACUGCGGGUUCGAGUCCCGUACGGAACG,0.629
7,GUGCCGUUGGCGUAAUGGUAACGCGUCUCCCUCCUGAGGAGAAGACUGCGGGUUCGAGUCCCGUACGGAACG,0.977
8,GAUCCGUAGGCGUAAUGGUAACGCGUCUCCCUUCUAAGGAGAUGACUGCGGGUUCGGGUCCCGUACGGAACG,≤ 0.5
9,GUUACGUUGGCGUAAUGGUAACGCGUCUCCCUCCUAAGGAGAAGACUGCGGGCUCGAGUCCCGUACGGAACG,0.691
10,GUUCCGUUGGCAUAAUGGUAACGCGUCUCCCUCCUAAGGACAAGACUGCGGGUUCGAGUGCCGUACGGAUCG,≤ 0.5
11,GUUCUGUUGGCGUAAUGGUAAAGCGUCUCCCUCCUAAGGAGCAGACUGCGGGUUGGCGUCCUGUACGGAACG,≤ 0.5
12,GUUCCAUUGGCGUAAUGGUAACGCGUCUCCCUCCUAACGAGAAGACUGCGGGUUCGAGUCCCGUAUGGAACG,0.532
13,GUUCCGUUGGCGUAAUGGUAACGCGUGUCCCUGCUAAGGAGAAGACUGCGCGUUCGAGUUUCGUACGGAACG,≤ 0.5
14,GUUCCGUUGGCGUAAUGGUAACGCCUCUCCCUCCUAAGGAGAUGACUGCAGGUUCGAGUCCCGUACGAAACG,≤ 0.5
15,GUUCCGUUGGCGUUAUGGAAACACGUCUCCCUCCUAAGGAGACGACCGCGGGUUCGCGUCCCGUACGGAACG,≤ 0.5
16,GUUCCGUUGGGGUAAUGGUAACGCGUCUCCCUCCUAAGGAGAAGUCUGCGGGUUCGAGUCGCGUACGGAACG,≤ 0.5
17,GUUCCGUUGGCGUAAUGGUAACGCGUCUACCUCCUCAGGAGAAGACUGCGGGUUUGAGUCACGUACGGAACG,≤ 0.5
18,GUUCCGUUGGCGUAAUGGUAACGCGUCUCCCUCCUAACGAGAAGACUGCGGGUUGGAGUCCCGUACGGAACG,0.617
19,GAUCCGUUGGCGUAAUGGUAACACGUCUGCCUCCUAAGGCGAAGACUGCGGGUUGGAGUCCCGUACGGAACG,≤ 0.5
20,GUUCCGUUGGUGUAAUGGUAACGCGUCUCCCUCCGAAGGAGAAGACAACGGGUUCGAGUCCCGUUCGGAACG,≤ 0.5
21,GCUCCGUUGGUGUAAUGGUACCGCGCCUCCCUCAUAAGGAGAAGUAUGCAGGUCGGAGUCCCGUACGGAACG,≤ 0.5
22,GAUCCGUUGGCGUAAUGGUAACGCGUCUCCCUACUAAGGAGAAGACUGCGGGUUCGAGUCCCGUACGGAACG,0.721
23,GUUCCGUUGGCGUCAUGGUAACGCGUCUCCCUCCUAAGGAGAAGACUGCGAGUUCGAGUCCCGUACGGAACG,0.714
24,GUUUCGUUGGCGUAAUGGUAACGCGUCUCCCUCCUAAGGACAAGACUGCGGGUUCGAGUCCCGUAAGGAACG,≤ 0.5
25,GUUCCGUCGGCGUAAUGGUAACGCGUCUCCCUCCUAGGCAGAAGACUGCGGGUUCGAGUCCCGUACGGAACG,≤ 0.5
